Results gathered from unrelated publications.
Each line is one published result; the experiments were not run side by side.
Target: Focal adhesion kinase 1 (PTK2, Homo sapiens, UniProt Q05397)

`COc1cnc(Nc2cccc(S(N)(=O)=O)c2)nc1N1CCN(c2ccccc2)CC1` has a remaining binding of 100% (binding; competition with immobilised ligand; 1 µM).
`Nc1ncc2c(n1)-c1c([nH]c3ccc(C#CC4CC4)cc13)CCCC2` has a remaining binding of 91% (binding; competition with immobilised ligand; 1 µM).
With `c1cnn2ncc(-c3ccnc(N4CCC45COC5)n3)c2c1` the remaining binding was 99% (binding; 1 µM).
For `FC(F)(F)Oc1cccc(-c2cnc3ccc(-c4ccncc4)nn23)c1`, the remaining binding was 83% (cell-free assay; competition with immobilised ligand; 5 µM).
With `CN(C)c1nccc(-c2cnc3ncccn23)n1` the remaining binding was 100% (binding; 1 µM).
`c1cncc(-c2cccc(Nc3nccc(NC4CCCCC4)n3)c2)c1` gave a remaining binding of 67% (binding; competition with immobilised ligand; 10 µM).
With `O=C(c1ccc(Nc2ncc(Cl)c(-c3ccc(Cl)s3)n2)cc1)N1CCC(N2CCCC2)CC1` the remaining binding was 41% (binding; competition with immobilised ligand; 1 µM).
For `CC1CCCN1c1nccc(-c2cnn3ncccc23)n1` (centres unmarked), the remaining binding was 100% (binding; 1 µM).
`O=C(NS(=O)(=O)c1ccc(NCC2CCOCC2)c([N+](=O)[O-])c1)c1ccc(N2CCN(Cc3ccc(C(F)(F)F)cc3-c3ccc(Cl)cc3)CC2)cc1Oc1cnc2[nH]ccc2c1` gave a remaining binding of 100% (cell-free assay; competition with immobilised ligand; 1 µM).
`C[C@@H]1CCN(c2nccc(-c3cnn4ncccc34)n2)C1` has a remaining binding of 100% (binding; 1 µM).
`CCOCCn1cc(C(=O)Nc2ccc(-n3nc(-c4cccnc4)cc3C(F)(F)F)cn2)ccc1=O` has a remaining binding of 100% (cell-free assay; competition with immobilised ligand; 1 µM).
`C[C@@H]1CN(c2ccc3ncc(-c4ccc5[nH]nc(C6CC6)c5c4)n3n2)C[C@H](C)O1` gave a remaining binding of 100% (binding; competition with immobilised ligand; 0.5 µM).
`O=C(NCCCN1CCOCC1)c1ccc(Nc2ncc(Cl)c(-c3ccc(Cl)s3)n2)cc1` has a remaining binding of 8.1% (binding; competition with immobilised ligand; 1 µM).
`C=CC(=O)N1CCC(C(=O)NCC(=O)N2CCN(c3nc(-c4cnc(N)nc4C(F)F)nc(N4CCOCC4)n3)CC2)CC1` gave a remaining binding of 100% (binding; competition with immobilised ligand; 1 µM).
With `O=C(Nc1c[nH]nc1C(=O)NC1CCNCC1)c1cc(F)cc(F)c1` the remaining binding was 91% (binding; competition with immobilised ligand; 1 µM).
For `CNC(=O)Nc1ccc2c(c1)[C@@]1(CC2)OC(=O)N(CC(=O)N(Cc2ccc(F)cc2)[C@@H](C)C(F)(F)F)C1=O`, the remaining binding was 100% (cell-free assay; competition with immobilised ligand; 1 µM).
`CNC(=O)[C@@H]1CC[C@@H](n2c(-c3ccc4cnccc4c3)nc3ccc(C(=O)NCc4cccc(C(N)=O)c4)cc32)C1` has a remaining binding of 92% (binding; competition with immobilised ligand; 1 µM).
`O=C(NCc1ncc(C(F)(F)F)cc1Cl)c1ccc2c(c1)C1(CCS(=O)(=O)CC1)[C@@H](C1CC1)N2S(=O)(=O)c1ccc(F)cc1` gave a remaining binding of 95% (cell-free assay; competition with immobilised ligand; 1 µM).
`O=C(c1ccc(Nc2ncc(Cl)c(-c3cc4ccccc4s3)n2)cc1)N1CCC(N2CCCC2)CC1` has a remaining binding of 78% (binding; competition with immobilised ligand; 1 µM).
`COc1cccc(CNC(=O)c2nc3scc(COCc4ccc(C(=O)O)cc4)c3c(=O)[nH]2)c1` gave a remaining binding of 100% (cell-free assay; competition with immobilised ligand; 1 µM).
`CC(C)(C)c1ccc(-c2nc(CBr)nn2-c2cccc(O)c2)cc1` gave a remaining binding of 88% (cell-free assay; competition with immobilised ligand; 10 µM).
`c1ccc(N2CCN(Cc3nc4ccccc4[nH]3)CC2)nc1` has a remaining binding of 86% (binding; competition with immobilised ligand; 1 µM).
The remaining binding of `C[C@@H](c1ccc(-n2cnc3c(N)ncnc32)cc1)N1CCc2nn(C)c(Cc3ccccc3)c2C1=O` is reported as 87% (binding; competition with immobilised ligand; 0.1 µM).
